Assay outcomes (PubChem)
Rows were chosen to be rich in hits. Some 1.5% of all compounds tested hit in one or more screens of this group.
Myeloid diff MLP – promotes myeloid progenitor differentiation | ER-HoxA9 myeloid progenitors, lysozyme-GFP differentiation, flow cytometry | calls only at 10 µM | 360,000 compounds, 1% hits;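 active means normalized GFP-positive differentiation at or above the plate's own cutoff, the solvent-only control mean plus 3 SD; inconclusive means no clear call, values can overlap the other calls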;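 further: cells exposed to compound for four days before flow analysis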
Platelet DG rel – platelet dense granule release activity; AID 1663; inhibition, %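 (compounds screened at 7.5 µM in platelet-rich plasma)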; 300,000 compounds, 0.22% hits; human platelet-rich plasma, SFLLRN dense granule ATP release, luminescence;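 active means mean replicate score, as percent of positive control, at or above 50; inconclusive means mean below 50 but at least one replicate at or above 50; inactive means mean and every replicate below 50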
SENP1 inh – SENP1 (human) catalytic domain inhibition | Q9P0U3 | recombinant SENP1 catalytic domain, CyPet-SUMO1-YPet FRET cleavage | inhibition, % at 10 µM | 360,000 compounds, 0.21% hits;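 active means inhibition at least 30% at 10 µM, raw YFP signal under a set limit, fluorescence ratio 0.5 to 1.5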
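Assay system – human recombinant His6-tagged SENP1 catalytic domain enzyme · Input – SENP1 enzyme, 20 pM final · Buffer or medium – Tris pH 8 buffer plus EDTA, NaCl, BME, BSA, NP40, catalase · Schedule – 50 min reaction at room temperature · Technique – FRET read of cyan and yellow fluorescence · Control set – no-enzyme wells low, DMSO-plus-enzyme wells high control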
VLA-4 inh – inhibition in a human VLA-4 binding assay; 330,000 compounds, 0.2% hits; VLA-4 expressing cells, ligand binding flow cytometry; inhibition, % (about 7 µM as worked out from the volumes in the protocol); in the data active means inhibition above about 50%
Large screens that a line does not name were inactive.

Clc1ccc(/C(Cc2nc3ccccc3[nH]2)=N\Nc2ccccc2)cc1	none
CC1(C)CC(=O)c2c(O)cc(O)cc2O1	none
CCOC(=O)C1CCN(c2nc3cc(OC)ccc3cc2C#N)CC1	none
CCCCn1c(=N)n(CC(O)COc2cccc(C)c2)c2ccccc21 (stereo not given)	Myeloid diff MLP active
O=C(COC(=O)C1COc2ccccc2O1)Nc1ccccc1OC(F)F (stereo not given)	none (no result: Platelet DG rel)
CC(=O)Nc1cccc(-c2ccnc3c2CC(C(=O)NCc2ccco2)O3)c1 (stereo not given)	none (no result: Platelet DG rel, VLA-4 inh)
CCCOc1ccc(F)cc1-c1cc(C(=O)NCc2cc(OC)cc(OC)c2)[nH]n1	none (no result: Platelet DG rel, VLA-4 inh)
CCCCc1ccc(-c2csc(/C(C#N)=C\c3ccco3)n2)cc1	Myeloid diff MLP active
Cc1ccc(-c2cc(-c3ccc(F)cc3)c(C#N)c(N)n2)o1	Myeloid diff MLP active
Nc1ccc2cccc(O)c2c1	none (no result: Platelet DG rel, VLA-4 inh)
CC12OC1C1(O)CCCC1=CC2=O (stereo not given)	none (no result: Myeloid diff MLP, SENP1 inh)
COc1cccc(CN2CCN(CCc3ccccc3)C(CCO)C2)c1OC (stereo not given)	Myeloid diff MLP active
CC(C)Oc1ccc(Br)cc1/C=N\NC(N)=S	Myeloid diff MLP active
CCOC(=O)[C@]12CCCC=C1N(Cc1ccco1)C(=O)[C@H](CC(=O)NCCCN1CCCC1=O)C2	none (no result: Platelet DG rel, VLA-4 inh)
O=c1nccc(N/N=C/c2ccccc2O)[nH]1	Platelet DG rel 63
CCC(=O)c1cn(/C(=C\C(=O)OC(C)(C)C)CCC(OC)OC)cc1CC	Myeloid diff MLP active
O=C(c1cc2ccccc2o1)N1CCN(c2cccc(Cl)c2)CC1	none
CCN(CC)Cc1ccc(NC(=O)c2sc3cc(Cl)ccc3c2Cl)cc1	Myeloid diff MLP active
CC(=O)N1CCc2cc(S(=O)(=O)CCC(=O)Nc3ccccc3F)ccc21	Myeloid diff MLP active
COc1ccc(NC(=O)CSc2nc(O)cc(=O)n2-c2ccc(OC)cc2)cc1	Myeloid diff MLP active
N#Cc1cccc(NC(=O)CSc2ccc3c4c(cccc24)C(=O)c2ccccc2-3)c1	Myeloid diff MLP active
Cc1ccc[n+](C(C)C(=O)c2ccc(Cl)cc2)c1 (stereo not given)	Myeloid diff MLP active
CC1(C(=O)NCc2ccccc2)CCC(=O)N1CCc1c[nH]c2ccccc12 (stereo not given)	none (no result: Platelet DG rel, VLA-4 inh)
Cc1ccccc1-c1cc(C(=O)O)nn1CC1CC(c2cccc([N+](=O)[O-])c2)=NO1 (stereo not given)	none (no result: Platelet DG rel)
Cc1ccnc(N2C(=O)c3ccccc3C2O)c1 (stereo not given)	Platelet DG rel 69
CC1Cc2nc(SCC(=O)c3ccccc3)n(Cc3ccccc3)c(=O)c2S1 (stereo not given)	Myeloid diff MLP active
Cc1ccc(S(=O)(=O)NCC(=O)OCC(=O)NC(=O)c2cccn2C)cc1	none
COc1ccc(C2c3c(-c4cc(Cl)c(C)cc4O)n[nH]c3C(=O)N2Cc2cccnc2)cc1OC (stereo not given)	Platelet DG rel 72
O=C(OCc1cn([C@H]2CN(C(=O)c3cccs3)[C@@H](c3ccc(Cl)cc3)C[C@@H]2O)nn1)c1ccccc1	none (no result: Platelet DG rel, VLA-4 inh)
c1ccc(CNc2ncnc3c2cnn3Cc2ccccc2)cc1	Myeloid diff MLP active
Cc1ccc(S(=O)(=O)N2CCCC2C(=O)O)cc1 (stereo not given)	Platelet DG rel 83
N#CCc1nc2ccc(S(=O)(=O)N3CCOCC3)cc2s1	Myeloid diff MLP active
CCOC(=O)Cc1ccc2sc(-c3ccccc3)nc2c1	Platelet DG rel 55
CCOC(=O)C1CCN(C(=O)CN(C)S(=O)(=O)c2ccc3c(c2)c(=O)n(C)c(=O)n3C)CC1	none
Nc1c(-c2ccc(Cl)cc2)cnn1-c1ccccc1	none
O=C(CSc1nnc2c3ccccc3c3ccccc3c2n1)Nc1ccccc1	none (no result: Myeloid diff MLP, SENP1 inh)
CN(CC(=O)Nc1ccc(Cl)c(Cl)c1)C(=O)CNC(=O)Cc1ccccc1	none (no result: Platelet DG rel)
CCOC(=O)c1ccc(Oc2c(C)oc3cc(OS(C)(=O)=O)ccc3c2=O)cc1	none
CSCCC(NC(=O)c1ccc([N+](=O)[O-])cc1Cl)C(=O)OC1CCCCC1=O (stereo not given)	none
COc1ccc(-n2ncc3c2CC(C)(C)CC3NC(=O)CCCN2CCCC2=O)cc1 (stereo not given)	none
CCC(=O)NNc1ncnc2ccccc12	none
CC(C)(C)NCC(O)COc1ccccc1C1CCCC1 (stereo not given)	Myeloid diff MLP active (no result: Platelet DG rel)
CCN1C(=O)[C@@H]2[C@H](C1=O)[C@@H]1C[C@H]3C(=O)N(CC)C(=O)[C@H]3[C@@H]3C1=C(C(=O)N1C(=O)OC(=NCC4CC4)[C@]31C)[C@@H]2C	none
Cn1c(=O)c(C(=O)NNC(=O)c2ccccc2F)c(O)c2ccccc21	Myeloid diff MLP active
CCOC(=O)CC(=O)CSc1ccc2nnc(-c3ccc(C)cc3)n2n1	Myeloid diff MLP active
CCn1c2ccccc2c2cc(NC(=O)c3ccc(Br)o3)ccc21	Myeloid diff MLP active
CCOC1CCCC(n2cnc3c(=S)nc[nH]c32)O1 (stereo not given)	Myeloid diff MLP inconclusive (no result: Platelet DG rel, VLA-4 inh)
COc1ccc([C@H]2CC(=O)C=C(c3ccc(Cl)c(F)c3)C2)cc1	none (no result: Platelet DG rel)
O=C(Nc1ccc(N2CCCCCC2)cc1)c1ccccc1Cl	none
O=C1/C(=C\c2cc(Cl)c(O)c(Cl)c2)SC(=S)N1Cc1ccccc1	Myeloid diff MLP active
Cc1cc(NS(=O)(=O)c2ccc(NC(=O)c3ccc([N+](=O)[O-])c(Cl)c3)cc2)no1	none
COc1cccc(/C=N/Nc2ccnc(=O)[nH]2)c1O	Platelet DG rel inconclusive
CC(C)(C)C(=O)N1CCN(c2nc3ccc(Br)cc3s2)CC1	Myeloid diff MLP active
Cc1cccc(C)c1NC(=O)CNC(=O)c1ccc(N2CCCC2)c([N+](=O)[O-])c1	none (no result: Platelet DG rel)
CC(C)=CCN1CCN(Cc2cc(C(C)C)n[nH]2)CC1CCO (stereo not given)	Myeloid diff MLP active
CC1CCN(c2ccc(NC(=O)c3cccnc3)cc2)CC1	Myeloid diff MLP active
COc1cc(C(=O)NCc2nnc(SCC(=O)NC3CCCCC3)o2)cc(OC)c1OC	none
S=c1[nH]nc(-c2cc(-c3ccccc3)n[nH]2)n1/N=C/c1c(Cl)cccc1Cl	Myeloid diff MLP active
O=C(NNC(=O)C1CC1)c1cc(=O)[nH]c2ccccc12	none (no result: Platelet DG rel)
N#Cc1cc(Sc2ccccn2)c(Sc2ccccn2)cc1C#N	Myeloid diff MLP inconclusive
CCOC(=O)c1c(N)sc(C(=O)Nc2ccc3c(c2)OCO3)c1C	Platelet DG rel 56
OC(Cn1ccnc1)c1ccc(Cl)cc1Cl (stereo not given)	none
Cc1ccccc1OCC(=O)OCC(=O)Nc1ncc(Cl)c(C)c1Cl	none (no result: Platelet DG rel)
Cc1ccc2c(cnn2C(=O)CCCC(=O)NCc2ccc(Cl)cc2)c1	none
Nc1nc2c(ncn2COC(CO)CO)c(=O)[nH]1	Myeloid diff MLP active
O=C(CNC(=S)NC(=O)c1ccc(Br)o1)c1ccccc1	Myeloid diff MLP active
Cc1cc(C)cc(OCc2ccc(C(=O)NN)o2)c1	Myeloid diff MLP active
CC(C)(C)c1ccc(C2=NC(=O)C(CC(=O)O)S2)cc1 (stereo not given)	Myeloid diff MLP active
Cc1cccc(NC(=O)Nc2ccc(F)cc2)n1	Myeloid diff MLP active (no result: Platelet DG rel)
O=C(Nc1nccs1)c1cn(-c2ccccc2)nc1-c1ccncc1	Myeloid diff MLP active
C[C@]12CCC[C@H](O1)c1c(cc3c(c1O)C(=O)c1c(O)cc(O)cc1C3=O)O2	SENP1 inh 31
